For four molecules, IC50 and Activity results are on record in ChEMBL document CHEMBL4392872, “Phomanolides C-F from a Phoma sp.: Meroterpenoids Generated via Hetero-Diels-Alder Reactions” (J Nat Prod, 2019).

Broadly, the pIC50 is −log10 of the IC50, conventionally taken in molar units.

SMILES strings stand for the structures. pIC50: −log10 of the molar value. Active and inactive are the calls of the source. The calls are words filed in the database; no cut-off is given here.

What all share (type): functional, cell-based
In experiment [1] the test system is HeLa. The experiment in a line: Cytotoxicity against human HeLa cells measured after 48 hrs by MTS assay. The gist of the method: (§1)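 Cells seeded at 1.0 × 10^4 per well and allowed to attach overnight. Medium then replaced with medium holding the test compound, positive control cisplatin, or 0.1% DMSO vehicle. Incubated 48 h at 37 °C, 5% CO2. MTS added and incubated 90 min at 37 °C in the dark, then OD read at 490 nm. Triplicate wells per concentration; each test run three times.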

For experiment [2], the system named is SH-SY5Y. The experiment is described as follows: Cytotoxicity against human SH-SY5Y cells measured after 48 hrs by MTS assay. Summed up:
as §1
On the technique in general: Formazan colour is commonly taken as a measure of viable cells.

Experiment [3] has as its system H4. The experiment is described as follows: Cytotoxicity against human H4 cells at 50 uM measured after 48 hrs by MTS assay.
The subject of experiment [4] is HeLa. The experiment is described as follows: Cytotoxicity against human HeLa cells at 50 uM measured after 48 hrs by MTS assay.
Experiment [5] deals with U-251. The experiment is described as follows: Cytotoxicity against human U251 cells at 50 uM measured after 48 hrs by MTS assay.
Experiment [6] relates to MCF7. The experiment is described as follows: Cytotoxicity against human MCF7 cells at 50 uM measured after 48 hrs by MTS assay.
The test system of experiment [7] is SH-SY5Y. The experiment in a line: Cytotoxicity against human SH-SY5Y cells at 50 uM measured after 48 hrs by MTS assay.
Experiment [8] concerns U-251. The experiment in a line: Cytotoxicity against human U251 cells measured after 48 hrs by MTS assay. Conditions: U-251, 48 h. The gist of the method: as §1
In experiment [9] the test system is H4. The experiment is described as follows: Cytotoxicity against human H4 cells measured after 48 hrs by MTS assay. Conditions: H4, 48 h. Summed up:
as §1

Experiment [10] deals with MCF7. The experiment in a line: Cytotoxicity against human MCF7 cells measured after 48 hrs by MTS assay. Conditions: MCF7, 48 h. The gist of the method: as §1

On to `Cc1cc(O)cc2c1C[C@H]1CC(C)(C)/C=C/C[C@]3(C)OC4=CC(=O)O[C@]5(C)CC(=O)O[C@]45C[C@H]3C[C@H](O)[C@@]1(C)O2`, for which the pIC50 in the experiment on HeLa [1] was 4.30; in the experiment with SH-SY5Y [2] it was 4.08.
For `CC1=CC(=O)O[C@@]23CC(=O)O[C@@]12C[C@H]1C[C@H](O)/C(C)=C\CC(C)(C)/C=C/C[C@]1(C)O3`, the outcome in the experiment on H4 [3], in the experiment on HeLa [4], in the experiment with U-251 [5], in the experiment on MCF7 [6] and in the experiment with SH-SY5Y [7] was inactive.
For `CC1=CC(=O)O[C@@]23CC(=O)O[C@@]12C[C@H]1C[C@H](O)[C@@]2(C)Oc4cc(O)cc(C)c4C[C@H]2CC(C)(C)/C=C/C[C@]1(C)O3`, the outcome with H4 [3], in the experiment with HeLa [4], in the experiment on U-251 [5], in the experiment with MCF7 [6] and in the experiment with SH-SY5Y [7] was inactive.
In the case of `CC1=CC(=O)O[C@@]23CC(=O)O[C@@]12C[C@H]1C[C@H](O)[C@@]2(C)Oc4cc(O)c(=O)cc(C)c4C[C@H]2CC(C)(C)/C=C/C[C@]1(C)O3`, the pIC50 with U-251 [8] was 4.41; with H4 [9] it was 4.35; in the experiment with MCF7 [10] it was 4.16; with SH-SY5Y [2] it was 3.88.
